CHO parental Ca – counter-screen: ATP calcium response change in parental CHO cells | parental CHO-K1, ATP-induced calcium, Fluo-8 fluorescence | inhibition, % at 5.6 µM | 330,000 tested, 0.63% active | AID 463079;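 active = inhibition above that plate's mean sample inhibition plus 3 SD, cut at about 26% in these data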
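Test system: parental CHO cells; detection: calcium-sensitive Fluo-8 fluorescence; evaluation: percent inhibition of calcium signal; also added: ATP as calcium-mobilizing challenge; repeats: one well per compound; control set: ATP-challenged DMSO wells low, unchallenged DMSO wells high; compound: single nominal dose of 5.6 µM per compound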
OXTR agonist – human OXTR agonism. P30559. CHO-OTR cells, Fluo-8 calcium fluorescence; normalized: DMSO 0%, oxytocin 100%. activation, % at 3 µM. 320,000 tested, 0.32% active;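 active = activation above the mean of all tested compounds plus 3 SD, cutoff set per screening run, cut at about 20% in these data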;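 note: peak over basal fluorescence ratio from a 100 s FLIPR kinetic read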
OXTR potentiate – potentiators of human oxytocin receptor. CHO-OTR cells, Fluo-8 calcium fluorescence, potentiator mode; 0% = oxytocin EC15, 100% = EC100. activation, % at 3 µM. 320,000 tested, 0.061% active;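 active = activation above that plate's cutoff, the mean activation of tested compounds plus 3 SD, cut at about 6.6% in these data, passing the limit was not always enough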
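Measured by – Fluo-8 calcium dye fluorescence · Test system – human OTR in CHO cells · Dosing – one concentration, 3.0 µM compound · Controls – EC15 oxytocin alone as 0%, 75 nM oxytocin as 100% · Evaluation – normalized max/min fluorescence ratio, % activation · Timing – 6 min pre-incubation, 100 s read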
OX1R antag-1 – antagonists of human orexin 1 receptor (OX1R); O43613; OX1R-expressing cells, FRET antagonist read-out; inhibition, % at 6.6 µM; 330,000 tested, 1.8% active; in the data active = inhibition mostly above about 38%, no sharp cut-off; inactive = mostly below about 40%
V1aR counter – counter-screen for oxytocin receptor agonists: human V1a receptor agonists; CHO-V1R cells, Fluo-8 calcium fluorescence, agonist mode; 0% DMSO, 100% 3 nM vasopressin; activation, % at 3 µM; 320,000 tested, 0.25% active;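 active = activation above the mean activation of all tested compounds plus 3 SD, per screening run, cut at about 20% in these data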;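 note: signal is peak over basal fluorescence ratio across a 100 second FLIPR read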
Target sequence (P37288 whole entry, looked up): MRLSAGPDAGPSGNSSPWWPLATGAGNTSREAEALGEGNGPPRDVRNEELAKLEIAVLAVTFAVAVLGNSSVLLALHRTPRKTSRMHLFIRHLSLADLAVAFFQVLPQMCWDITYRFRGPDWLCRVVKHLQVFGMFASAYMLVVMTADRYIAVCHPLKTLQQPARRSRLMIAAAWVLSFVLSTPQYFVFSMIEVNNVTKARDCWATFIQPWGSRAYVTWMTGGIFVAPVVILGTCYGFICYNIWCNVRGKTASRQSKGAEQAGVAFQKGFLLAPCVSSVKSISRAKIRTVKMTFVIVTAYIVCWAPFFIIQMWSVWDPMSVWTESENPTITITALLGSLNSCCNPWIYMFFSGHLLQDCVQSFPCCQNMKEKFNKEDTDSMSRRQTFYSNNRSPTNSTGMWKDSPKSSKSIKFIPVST
OX1R antag-2 – human HCRTR1 antagonism | O43613 | CHO/OX1R cells, Fluo-8 calcium fluorescence, orexin A | inhibition, % at 5 µM | 330,000 tested, 0.43% active | AID 434989;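 active = inhibition above its plate's threshold, mean inhibition of all tested compounds on the plate plus 3 SD, cut at about 37% in these data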
Of the large screens only hits and unclear results are named; the others gave an inactive call. An excerpt weighted towards active compounds, which were near 2.7% of everything screened.

Cc1cccnc1Nc1nc(-c2ccc(O)c(O)c2)cs1	none
CCN(CC(=O)Nc1c(F)cccc1F)C(=O)CCc1nc2sc3c(c2c(=O)[nH]1)CCCC3	OX1R antag-1 67
Cc1ccc(C)c(N2CCN(C(=O)CCc3nc(-c4ccccc4Br)no3)CC2)c1	none (no result: OXTR agonist, OXTR potentiate, V1aR counter)
O=C(Nc1ccc(Oc2ccc(Cl)cc2)c(Cl)c1)c1cc(I)cc(I)c1O	OX1R antag-1 48.9
CC(C)(C)c1ccc(C(CC(=O)O)NC(=O)Cc2ccc(Cl)cc2)cc1 (centres undefined)	none
Cc1cc(C)c(CN2CCN(C(=O)Cn3cnc(C(=O)Nc4ccc(C)c(C)c4)n3)CC2)c(C)c1	CHO parental Ca 55, OX1R antag-2 59 (no result: OXTR agonist, OXTR potentiate, V1aR counter)
CC(=O)N1CCc2c(sc(NC(=O)C3CCN(S(=O)(=O)c4cccs4)CC3)c2C(N)=O)C1	none
O=C(Nc1ccc(F)cc1F)C1CCN(c2ncnc3c2sc2cccc(F)c23)CC1	OX1R antag-1 46
Cc1ccc(C(=O)OCC(=O)NCCN2C(=O)CSC2=O)cc1	none
O=C(Nc1ccccc1)NC1CCCCCCC1	none
N#Cc1c(-c2cccc([N+](=O)[O-])c2)nc2n(c1=O)CCS2	none
Cc1[nH][nH]c(=O)c1N=Nc1ccc(S(N)(=O)=O)cc1	OX1R antag-1 41
COCCn1c(SCC(=O)N2CCCc3ccccc32)nc2ccccc2c1=O	OX1R antag-1 53
O=C(c1ccc(Cl)cc1)N1CCc2ccccc21	none
COc1cccc(-c2nnc(NC(=O)c3ccco3)s2)c1	OX1R antag-1 53
CC(C)(C)C(=O)NC(=S)NNC(=O)C(c1ccccc1)c1ccccc1	CHO parental Ca 79.5, OXTR agonist 89.0, V1aR counter 126.8, OX1R antag-2 92.7
Cc1ccc([C@@H]2CC=C(C(=O)O)[C@H](c3ccc(C(C)(C)C)cc3)N2S(=O)(=O)c2ccc(C)cc2)cc1	none
CC(C)(C)OC(=O)C[C@H]1C/C=C\C[C@H](CC(=O)NCCO)C(=O)NC[C@@H](c2ccccc2)OC1=O	none
CCCCn1c(N)c(N(CC(C)C)C(=O)C2CCN(S(=O)(=O)c3ccc(C)cc3)CC2)c(=O)[nH]c1=O	none
Cc1ccc(S(=O)(=O)Nc2cc(C)cn(Cc3ccc(F)cc3)c2=O)cc1	none
O=C1/C(=C\c2ccc(O)cc2)SC(=S)N1/N=C/c1ccc(O)cc1	OXTR agonist 24, V1aR counter 22
O=C(Nc1ccccc1)N1CCN(CCc2ccccc2)CC1	none
CC(C)c1ccccc1NC(=O)C1CC(=O)N(C2CCCC2)C1 (centres undefined)	none
CC1(C)C(C=C(Cl)Cl)C1C(=O)Nc1ccc([N+](=O)[O-])cc1 (centres undefined)	CHO parental Ca 50
c1ccc(-c2nc(NC3CCCC3)c3ccccc3n2)cc1	OX1R antag-1 49
O=C(COC(=O)c1ccc2ncsc2c1)Nc1ccc(OC(F)(F)F)cc1	OX1R antag-2 37.2
Cc1ccccc1S(=O)(=O)N1[C@@H](c2ccc(Cl)cc2)C(C(=O)O)=CC[C@H]1c1ccc(Cl)cc1	none
C=CCn1c(=N)n(CC(=O)c2cccc([N+](=O)[O-])c2)c2ccccc21	OX1R antag-1 39
O=C(CNC(=O)c1ccccc1)NCC(=O)OCC(=O)c1ccc([N+](=O)[O-])cc1	OX1R antag-1 54
CC1CCCN(CC(O)COc2ccc(S(=O)(=O)N3CCCC3)cc2[N+](=O)[O-])C1 (centres undefined)	none
CC(C)N1CCc2c(sc(NC(=O)c3ccc([N+](=O)[O-])o3)c2C(N)=O)C1	OX1R antag-1 92.8
COC(=O)c1ccc(CN2CCC(CO)(Cc3ccccc3Cl)CC2)cc1	none
CC(Sc1nnc2ccccn12)C(N)=O (centres undefined)	none
Cc1ccnc(NS(=O)(=O)c2ccc(NC(=O)c3cc(=O)c4ccccc4o3)cc2)n1	none
CCCCc1ncc(CN2CCC(CC3CCCCO3)(C(=O)OCC)CC2)[nH]1 (centres undefined)	none
COc1ccc(OC)c(-n2c(Cn3c(-c4ccccn4)nc4ccccc43)n[nH]c2=S)c1	OX1R antag-1 59
O=C(NNC(=S)NC(=O)c1ccccc1)c1ccc([N+](=O)[O-])cc1	OXTR agonist 34.3, V1aR counter 33.5
O=C(O)C1CSCN1S(=O)(=O)c1cccc2nsnc12 (centres undefined)	OX1R antag-1 41
Cc1ccc(S(=O)(=O)n2ccc3c(OCCOCCNCc4ccc(F)cc4)cccc32)cc1	CHO parental Ca 39.0
CCOC(=O)c1c(C)[nH]c(C)c1S(=O)(=O)N1CCOCC1	none
CCN(C(=O)COC(=O)C1CCN(S(=O)(=O)c2ccc3c(c2)OCCO3)CC1)C1CCCCC1	none
O=C(NNS(=O)(=O)c1ccc([N+](=O)[O-])cc1)c1ccc([N+](=O)[O-])cc1	none
CC(=O)/C(N=Nc1ccc(C(=O)O)cc1[N+](=O)[O-])=C(\C)O	OX1R antag-1 41
CCOc1ccc(NS(=O)(=O)c2ccc(C(=O)N3CCCC(C)C3)cc2)cc1 (centres undefined)	CHO parental Ca 52, OXTR agonist 47, V1aR counter 39, OX1R antag-2 36
O=C(NC(Nc1nc2ccc([N+](=O)[O-])cc2s1)(C(F)(F)F)C(F)(F)F)c1ccccc1Cl	CHO parental Ca 33, OX1R antag-1 90
Cc1cc(C)c(O)c(-c2cc(C(=O)Nc3ccc(S(=O)(=O)N4CCOCC4)cc3)[nH]n2)c1	CHO parental Ca 34
COc1ccc2c(c1)[n+](=O)c(C(C)=O)c(C)n2[O-]	none
Cc1c(C(=O)NCc2ccccn2)oc2ccccc12	none
COc1ccc(C2C(C(C)=O)=C(C)N=c3s/c(=C\c4cc(C)n(C)c4C)c(=O)n32)c(OC)c1 (centres undefined)	OXTR agonist 35, V1aR counter 40
O=C(CN(c1ccc(Cl)c(Cl)c1)S(=O)(=O)c1ccccc1)N1CCc2ccccc2C1	OX1R antag-1 73.7
Cc1ccc(S(=O)(=O)N2c3ccccc3-c3c(ssc3=S)C2(C)C)cc1	OX1R antag-1 87.8, OX1R antag-2 42.4
C=CCn1c(C)cc(C(=O)CSc2nc3ccccc3[nH]2)c1C	OX1R antag-1 42.1, OX1R antag-2 46.4
CC(C)N(Cc1nc(-c2ccccc2)no1)C(=O)c1ccc2c(c1)OCO2	OX1R antag-1 49.7
NC(=O)N/N=C/c1ccc([N+](=O)[O-])o1	OX1R antag-1 66
O=c1c(O)c(-c2cccs2)oc2ccc(Cl)cc12	CHO parental Ca 71, OXTR agonist 63, V1aR counter 92, OX1R antag-2 92
Cc1cc(C)n2nc(CNS(=O)(=O)c3ccc([N+](=O)[O-])cc3)nc2n1	OX1R antag-1 51
CC(C)Cn1c(N)c(C(=O)CSc2ccccc2)c(=O)n(C)c1=O	none
COC(=O)[C@]1(C)N[C@H](CN(C)S(=O)(=O)c2ccc(F)cc2)[C@@H]2C(=O)N(C)C(=O)[C@@H]21	none
CN(CC(=O)Nc1ccc(F)cc1[N+](=O)[O-])C1CCS(=O)(=O)C1 (centres undefined)	OX1R antag-1 34

Source: PubChem BioAssay
